Sampled rows, rich in hits. Any-hit rate of the full collection: about 1.9%.
HDAC3 inh = human HDAC3 inhibition; inhibition, % at 8.3 µM; O15379; recombinant HDAC3, fluorogenic peptide/trypsin coupled, fluorescence; actives 0.15% (n = 320,000); in the data active = inhibition above about 26%, passing the limit was not always enough
Target sequence (O15379 whole entry, looked up): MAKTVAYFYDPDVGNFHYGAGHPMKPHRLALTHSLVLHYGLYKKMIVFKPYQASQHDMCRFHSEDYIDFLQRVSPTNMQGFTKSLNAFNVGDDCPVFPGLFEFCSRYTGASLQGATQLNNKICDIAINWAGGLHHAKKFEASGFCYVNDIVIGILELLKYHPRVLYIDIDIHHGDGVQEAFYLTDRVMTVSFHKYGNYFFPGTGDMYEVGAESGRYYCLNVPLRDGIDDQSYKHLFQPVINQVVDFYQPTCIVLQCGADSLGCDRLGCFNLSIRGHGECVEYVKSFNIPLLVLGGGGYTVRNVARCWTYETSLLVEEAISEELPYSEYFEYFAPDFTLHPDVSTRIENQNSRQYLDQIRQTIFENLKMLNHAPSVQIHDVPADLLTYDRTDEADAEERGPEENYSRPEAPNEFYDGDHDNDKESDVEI
Runt-CBFb FRET = inhibitors of human RUNX1 Runt domain binding to CBFb; actives 0.46% (n = 220,000); inhibition, % at 20 µM; Q01196+Q13951; Cerulean-Runt/Venus-CBFb FRET ratio 530/480, 1 h;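 active = inhibition over about 50% at 20 µM in the single-dose screen, limit read from the data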;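 note: 0% = DMSO wells and 100% = excess unlabeled CBFb competitor control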
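System: Cerulean-labeled Runt domain protein | Quantity: 100 nM of each labeled protein | Schedule: 1 h compound exposure, room temperature | Detection: Fluorescence energy transfer, 422 nm excitation, 530/480 nm emission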
Runt-SMMHC FRET = blocks binding of human RUNX1 Runt domain to CBFb-SMMHC; Q01196+Q13951; Cerulean-Runt/Venus-CBFb-SMMHC FRET ratio 530/480, 1 h; inhibition, % at 20 µM; actives 0.74% (n = 220,000); AID 1434;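 active = mean inhibition across duplicate retests at 20 µM reaching about 50%, limit read from the data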;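 note: 0% = DMSO wells and 100% = wells with excess untagged CBFb-SMMHC; inhibitors lower the FRET ratio by blocking Runt binding to CBFb-SMMHC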
CaV13 ICDI inh = Primary screen for inhibitors of IQ motif and Ca2+-dependent inactivation inhibitor domain binding in CACNA1D, Förster resonance energy transfer in living cells, …; HEK cells, CFP/YFP FRET ICDI-IQ, plate reader, 10 min; percent FRET-ratio fall versus neutral wells; inhibition, % at 12.3 µM; actives 0.098% (n = 340,000); AID 743397;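 active = mean replicate inhibition of at least 30% and at least 1% of replicates passing that level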;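 note: 0% = median of the neutral control wells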
LANA-H2B inh = blocks KSHV LANA binding to histone H2A/H2B. cell-free LANA-H2A/H2B peptide, fluorescence polarization. actives 0.6% (n = 320,000). inhibition, % (no concentration beside the values). Q9QR71; in the data active = inhibition mostly above about 10%, no sharp cut-off; inactive = mostly below about 6.7%
RanGTP-Imp inh = disruptors of Ran-importin-beta complex formation – biochemical, FRET, CFP-Ran, YFP-importin-beta, homogeneous, primary screen; inhibition, % (test concentration not listed); actives 1.1% (n = 300,000); cell-free CFP-Ran/YFP-importin-beta FRET ratio; AID 2216;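 active = more than half of the replicate wells show a fall in the fluorescence ratio signal beyond about 16%, limit read from the data, passing the limit was not always enough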;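 note: 0% = DMSO wells and 100% = Ran loaded with GDP instead of GTP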
YIC FRET counter = counter-screen: alters YIC FRET probe signal. IC50, µM. shares compounds with RanGTP-Imp inh. Purified YIC probe, intramolecular FRET ratio YFP/CFP. actives 40% (n = 1,000);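 active = fitted half-maximal inhibitory concentration no more than tenfold above the top dose tested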
An asterisk follows results filed as active; u = inconclusive; x = no result shown.

SMILES	HDAC3 inh	Runt-CBFb FRET	Runt-SMMHC FRET	CaV13 ICDI inh	LANA-H2B inh	RanGTP-Imp inh	YIC FRET counter
CCOC(=O)/C(=N\Nc1ccc(C(C)=O)cc1)c1csc(Nc2ccccc2)n1	3.2	-120.9	-192.8	-27.7	-3.7	17.9*	>50
O=C(NNc1c2ccccc2nc2ccccc12)C12CC3CC(CC(C3)C1)C2	5.7	10.8	8.8	-18.2	5.4	24.3*	>50
Cn1c(=O)n(C)c2cc(/C=C(/C#N)C(=O)NCc3ccco3)ccc21	5.0	0.1	1.9	-2.2	-14.4	0.4	x
CC(=O)Oc1cc2oc(=O)cc(C)c2cc1OC(C)=O	-46.3	81.0*	41.9	-3.6	1.1	30.2*	44.8*
CN1CCN(c2ccc(S(=O)(=O)N3CCCCC3)cc2NC(=O)Cc2ccc(Cl)cc2)CC1	x	-3.5	-2.4	-8.8	x	40.3*	>50
CCCCc1cc(-c2n[nH]c(=S)o2)c2ccccc2n1	-0.3	x	x	-4.1	0.4	20.1*	>50
O=C(c1ccc(Br)cc1)c1cc2ccc(O)cc2oc1=O	-7.1	x	x	2.9	4.1	32.6*	19.9*
COc1ccc(C2c3c(ncn(Cc4ccco4)c3=N)Oc3ccc4ccccc4c32)cc1 (stereo not given)	4.5	0.9	0.1	-2.6	-3.4	70.6*	>50
CCc1cccc(NC(=O)COC(=O)C2COc3ccccc3O2)c1 (stereo not given)	x	x	x	-11.7	x	x	x
CCn1c2ccccc2c2cc(NC(=O)c3ccc(C)c([N+](=O)[O-])c3)ccc21	5.7	0.3	2.7	-5.5	1.5	2.8	x
CC1(C)CCC[C@]2(C)[C@H]3CC(=O)O[C@]3(C)CC[C@@H]12	-2.4	x	x	-18.2	1.2	21.0*	>50
CCN1C(=O)/C(=C2/Sc3ccccc3N2CC)SC1=S	9.6	x	x	-1.7	-8.3	u	x
COc1ccc(N2C(=O)c3ccccc3NC2c2cccnc2)cc1 (stereo not given)	0.0	0.3	2.9	4.5	-2.1	16.1*	>50
C=CCNc1sc(C(=O)c2ccc(Br)s2)c(N)c1C#N	-5.4	-2.2	-23.9	-20.8	10.6	19.0*	5.57*
CC(=O)Nc1ccc(-c2ccnc3c2CC(C(=O)NCc2cccc(Cl)c2)O3)cc1 (stereo not given)	x	x	x	-5.6	x	x	x
CCOC(=O)CNc1ncc([N+](=O)[O-])cc1C#N	4.9	1.6	-0.6	-7.7	0.8	19.9*	>50
COc1ccccc1CNC(=O)Cn1ccsc1=N	-1.1	x	x	x	-6.1	20.1*	>50
CN(C)c1ccc(C=C2SC(=S)N(Cc3ccco3)C2=O)cc1	x	x	x	-8.4	x	x	x
CCOC(=O)C1(C)CCN1C(=O)c1cc(F)cc(F)c1 (stereo not given)	x	x	x	-4.5	x	x	x
CC(C)OCCCNC(=O)CCSc1ccc(Cl)cc1	3.7	1.0	-1.8	-7.3	-0.9	26.5*	>50
COC(=O)c1cc2c(=O)n3ccccc3nc2n(Cc2cccnc2)c1=N	-33.7	x	x	x	2.8	-0.3	x
COc1ccc2cc(C#N)c(N3CCN(C(=O)c4ccccc4C)CC3)nc2c1	-3.1	12.1	6.0	5.2	2.3	30.7*	>50
COc1ccc2c(CC#N)c[nH]c2c1	1.7	-1.2	-6.2	-3.4	-0.6	30.7*	>50
CCOC(=O)C1(CCc2ccccc2)CCN(Cc2ccccn2)CC1	-1.7	1.5	0.4	-1.6	-1.0	16.9*	>50
Cc1cc(C)c(S(=O)(=O)ON2C(=O)c3ccccc3C2=O)cc1C	2.5	-3.0	-6.4	-3.8	-3.5	6.2	x
SMILES	HDAC3 inh	Runt-CBFb FRET	Runt-SMMHC FRET	CaV13 ICDI inh	LANA-H2B inh	RanGTP-Imp inh	YIC FRET counter
C=CCN1C(=O)/C(=C2/Sc3ccc(OC)cc3N2C)SC1=Nc1ccccc1	-4.0	6.1	-22.2	-1.5	0.2	-11.2	x
Cc1ccc(-c2ccc(/C=C(\C#N)C(N)=S)n2C)cc1	3.7	46.4	-4.0	9.9	25.8*	31.3*	>50
Cc1cc(C)c(NC(=O)CN)c(C)c1	1.3	1.2	-1.3	-8.2	-2.3	-2.6	x
CCOC(=O)N1CCN(c2cc(=O)n(-c3ccccc3C)c(=O)[nH]2)CC1	-20.3	-0.1	2.2	-6.8	-6.1	36.3*	>50
O=C(COC(=O)CSCC(=O)N1CCCCC1)Nc1ccc(Cl)cc1	4.5	-1.5	4.4	x	-10.2	28.3*	>50
C=CCn1c(SCC(=O)NNC(=O)Nc2ccc(C)cc2)nnc1-c1ccccc1	-1.2	0.6	-2.0	-19.8	0.6	-0.8	x
COc1ccc(-c2nc(C(F)(F)F)c(OC)o2)cc1OC	-6.3	-1.5	-0.2	-4.5	-0.2	u	x
C[C@H](O)c1[nH]c2cc(F)ccc2c1[C@H](C)O	-4.4	x	x	-4.8	2.3	17.5*	>50
CSc1cccc(NC(=S)N(Cc2ccccc2)Cc2cccnc2)c1	-0.3	-2.0	-1.1	3.1	-6.8	-3.4	x
O=C(c1cc(COc2ccc(F)cc2Cl)on1)N1CCCC(c2ccccc2)C1 (stereo not given)	15.3	-2.6	2.4	2.3	-1.4	17.7*	>50
COc1ccc2nc(C(F)(F)Cl)c(C#N)c(N)c2c1	5.8	-0.7	-0.1	-4.3	-1.2	3.0	x
COc1ccc(NS(=O)(=O)c2ccc(-n3cnnn3)cc2)cc1OC	x	x	x	-10.1	x	-1.7	x
O=C(O)C1CCCCC1C(=O)Nc1cc(Cl)ccc1Cl (stereo not given)	2.7	-1.7	-3.1	-4.5	-0.2	-0.8	x
CCc1cc2c(=O)c(-c3nc(C)cs3)coc2cc1O	0.5	-0.4	-2.4	-5.2	2.1	0.1	x
CCc1ccc(C(=O)c2cc3ccc(O)cc3oc2=O)cc1	7.4	x	x	1.3	-1.5	44.9*	10.9*
O=C(N/N=C/c1sc(=O)[nH]c1-[n+]1ccccc1)c1ccccc1[O-]	4.9	2.1	-12.8	-4.7	1.8	-4.1	x
c1ccc2c(c1)nc(NCC1CCCO1)c1nnnn12 (stereo not given)	-7.4	18.1	28.0	-5.1	2.3	23.4*	28.2*
